# Measured values taken from ChEMBL document CHEMBL1126156, “Multivariate analysis by the minimum spanning tree method of the structural determinants of diphenylethylenes and triphenylacrylonitriles implicated in estrogen receptor binding, protein kinase C activity, and MCF7 cell proliferation” (J Med Chem, 1992).
# pEC50: −log10 of the molar value.
# How the values were obtained:
# MCF7S [1] = experiment: Cytostatic activity against MCF-7 cell proliferation.; type: functional, Homo sapiens; set-up: concentration or dose not given beside the values
# In short: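 MCF-7 cells in phenol red-free charcoal-treated medium given 10⁻⁶ M E2 plus test compound (3–10 μM), 6 days of growth. DNA expressed as percent of E2-treated cells. IC30 is the concentration giving 30% inhibition. Percent inhibition taken at 10⁻⁵ M, or at 10⁻⁶ M in a second series. Means of two experiments.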
# MCF7S [2] = experiment: Agonistic activity in MCF-7 cell proliferation.; type: functional, Homo sapiens
# In short: (§1)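 MCF-7 cells grown in phenol red-free medium with 5% dextran-coated charcoal-treated serum, tested 10 pM to 1 μM. DNA content read after growth. Agonism expressed relative to the maximum response with E2 (=100%), whatever the concentration. EC50 (50% of maximum response) taken from two separate experiments.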
# [3] = molecular target: T1, Protein kinase C, PKC; classical (Rattus norvegicus) (UniProt P05696+P68403+P63319); experiment: Percent stimulation or inhibition of protein kinase C with [Ca2+] for phosphatidylserine (PS); type: protein assay
# In short: (§2)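 Purified type III (α) PKC from rat brain soluble fraction. Substrate calf thymus H1 histone with 0.1 mM Ca2+, 5 mM magnesium acetate, 10 μM [32P]ATP and 2 μg/mL phosphatidylserine, no diolein. Most compounds at 10⁻⁴ M, given as percent of control activity.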
# Rattus norvegicus = organism: Rattus norvegicus; experiment: Percent stimulation or inhibition of protein kinase C III activity for protamine sulfate in the presence of EGTA.; set-up: concentration or dose not given beside the values; details: values are per cent of control
# In short: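 Rat brain type III (α) PKC, purified, with protamine sulfate as substrate and 0.5 mM EGTA in place of Ca2+, phosphatidylserine and diolein; 5 mM magnesium acetate, 10 μM [32P]ATP. Most compounds at 10⁻⁴ M; percent of control activity.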
# [4] = molecular target: T1, Protein kinase C, PKC; classical (Rattus norvegicus); experiment: The percent stimulation or inhibition of protein kinase C III activity was determined for phosphatidylserine (PS) and diolein(PS+DO) in the presence of [Ca2+]; type: protein assay; set-up: concentration or dose not given beside the values; details: values are per cent of control
# In short: (§3)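 Type III (α) PKC purified from rat brain soluble fraction, assayed with calf thymus H1 histone, 0.1 mM Ca2+, 5 mM magnesium acetate, 10 μM [32P]ATP, 2 μg/mL phosphatidylserine plus 0.2 μg/mL diolein. Compounds mostly at 10⁻⁴ M; activity expressed as percent of control.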
# [5] = molecular target: T1, Protein kinase C, PKC; classical (Rattus norvegicus); experiment: Percent stimulation or inhibition of protein kinase C III activity for phosphatidylserine (PS) in the presence of [Ca2+].; type: protein assay; set-up: concentration or dose not given beside the values; details: values are per cent of control; in short: as §2
# BT-20 = experiment: Cytotoxic effect on ER-negative BT20 cell proliferation; type: functional, Homo sapiens; set-up: concentration or dose not given beside the values
# In short: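 ER-negative BT20 cells, no E2, test compound at 3–10 μM for 6 days. DNA read as percent of untreated control. IC30 is the concentration inhibiting growth by 30%; percent inhibition taken at 10⁻⁵ M. Means of two experiments, triplicate wells.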
# [6] = molecular target: Estrogen receptor (Bos taurus) (UniProt Q9XSB5+P49884); experiment: Relative binding affinity for calf uterus estrogen receptor after 2 hr at 0 degree C; type: protein assay
# In short: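 Calf uterus cytosol ER incubated 2 h at 0 °C with [6,7-3H]-17β-estradiol and competitor. RBA given relative to estradiol (=100%), mean of at least four determinations.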
# MCF7S [7] = experiment: Antagonist activity against MCF-7 cell proliferation; type: functional, Homo sapiens
# In short: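 Phenol red-free MCF-7 cultures with 5% dextran-coated charcoal-treated serum, stimulated by 0.1 nM E2. Proliferation read as DNA content after 8 days relative to E2 alone. Percent antagonism is the inhibition at 10⁻⁶ M test compound versus 10⁻¹⁰ M E2. IC50 (50% of maximum response) from two separate experiments.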
# MCF7S [8] = experiment: Agonist activity against MCF-7 cell proliferation; type: functional, cell-based; details: Homo sapiens; in short: as §1
# [9] = molecular target: T1, Protein kinase C, PKC; classical (Rattus norvegicus); experiment: Percent stimulation or inhibition of protein kinase C with [Ca2+] for phosphatidylserine and diolein(PS+DO); type: protein assay; set-up: concentration or dose not given beside the values; details: values are per cent of control; in short: as §3
Structure (SMILES),Inhibition (MCF7S [1]) [%],Agonism (MCF7S [2]) [%],residual activity ([3]; values are per cent of control) [%],residual activity (Rattus norvegicus) [%],residual activity [4] [%],residual activity [5] [%],Inhibition (BT-20) [%],RBA [6] [%],Antagonism (MCF7S [7]) [%],pEC50 (MCF7S [8]),residual activity [9] [%],residual activity [3] [%]
CN(C)Cc1cc(C(=C(C#N)c2ccccc2)c2ccc(O)c(CN(C)C)c2)ccc1O,36,31,26,–,–,–,–,–,–,–,–,–
CCC(=C(c1ccc(O)cc1)c1ccc(OCCN(C)C)cc1)c1ccccc1,81,10,–,94,2,27,–,–,–,–,–,–
Oc1ccc(C(=C2CCCC2)c2ccc(O)cc2)cc1,6,100,–,40,42,–,10,23,1,6.89,–,–
CC(C)Oc1ccc(/C(=C(/C#N)c2ccccc2)c2ccc(O)cc2)cc1,57,22,–,–,–,–,–,–,–,–,94,170
CCN(CC)CCOc1ccc(/C(=C(\C#N)c2ccccc2)c2ccc(O)cc2)cc1,89,12,–,88,1,10,–,–,–,–,–,–
C[C@]12CC[C@@H]3c4ccc(O)cc4CC[C@H]3[C@@H]1CC[C@@H]2O [ESTRADIOL],25,100,–,99,89,77,–,–,–,–,–,–
Cc1ccc(C(C#N)=C(c2ccc(O)cc2)c2ccc(O)cc2)cc1,38,71,–,46,38,84,–,–,–,–,–,–
N#C/C(=C(\c1ccccc1)c1ccc(O)cc1)c1ccccc1,30,99,–,90,–,107,–,–,–,–,87,–
Cc1ccc(/C(=C(/C#N)c2ccc(O)cc2)c2ccc(O)cc2)cc1,35,69,–,90,80,113,–,–,–,–,–,–
COc1ccc(/C(=C(\C#N)c2ccccc2)c2ccc(O)cc2)cc1,36,26,–,100,100,100,–,–,–,–,–,–
CCN(CC)CCOc1ccc(/C(=C(/C#N)c2ccccc2)c2ccc(O)cc2)cc1,77,16,–,–,–,20,–,–,–,–,2,20
CC/C(=C(\c1ccccc1)c1ccc(OCCN(C)C)cc1)c1ccccc1 [TAMOXIFEN],49,21,–,107,–,49,–,–,–,–,21,–
N#CC(=C(c1ccc(O)cc1)c1ccc(O)cc1)c1ccccc1,30,62,–,50,42,94,–,–,–,–,–,–
CC(C)Oc1ccc(/C(=C(\C#N)c2ccccc2)c2ccc(O)cc2)cc1,61,33,–,86,101,138,–,–,–,–,–,–
CCN(CC)CCOc1ccc(C(C#N)=C(c2ccccc2)c2ccccc2)cc1,53,71,–,96,20,43,–,–,–,–,–,–
CC(C)Oc1ccc(C(=C(C#N)c2ccccc2)c2ccc(OC(C)C)cc2)cc1,32,40,–,100,100,100,–,–,–,–,–,–
CCN(CC)CCOc1ccc(C(=C(C#N)c2ccccc2)c2ccc(OCCN(CC)CC)cc2)cc1,94,62,–,101,10,20,–,–,–,–,–,–
N#C/C(=C(\c1ccccc1)c1ccc(O)cc1)c1ccc(O)cc1,30,100,–,68,91,97,–,–,–,–,–,–
Cc1ccc(/C(=C(/C#N)c2ccccc2)c2ccc(O)cc2)cc1,38,55,–,77,95,107,–,–,–,–,–,–
N#CC(=C(c1ccccc1)c1ccccc1)c1ccccc1,16,68,–,106,106,126,–,–,–,–,–,–
Oc1ccc(C(=C2CCCCC2)c2ccc(O)cc2)cc1,12,97,–,91,81,111,12,26,23,8.35,–,–
N#C/C(=C(/c1ccccc1)c1ccc(O)cc1)c1ccccc1,12,94,–,94,104,96,–,–,–,–,–,–
N#C/C(=C(/c1ccccc1)c1ccc(O)cc1)c1ccc(O)cc1,17,98,–,86,87,94,–,–,–,–,–,–
COc1ccc(C(=C(C#N)c2ccccc2)c2ccc(OC)cc2)cc1,8,34,–,92,100,98,–,–,–,–,–,–
Oc1ccc(C(=C2CCCCCC2)c2ccc(O)cc2)cc1,16,96,–,93,71,–,20,17,21,8.58,–,–
N#CC(=C(c1ccc(O)cc1)c1ccc(O)cc1)c1ccc(O)cc1,39,85,–,33,32,38,–,–,–,–,–,–
N#CC(=C(c1ccccc1)c1ccccc1)c1ccc(O)cc1,8,90,–,103,113,92,–,–,–,–,–,–
